target: RAF proto-oncogene serine/threonine-protein kinase (Homo sapiens, UniProt P04049); assay: Inhibition of human cRAF using [gamma-33P-ATP] as a substrate by scintillation counting
Summary of the method: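 Recombinant human c-RAF (5–10 mU) in 25 mM Tris pH 7.5 with 0.02 mM EGTA, 10 mM Mg acetate and 0.66 mg/mL myelin basic protein as phosphoacceptor; started by adding MgATP mix containing [γ-33P]ATP (approx. 500 cpm/pmol). Incubated 40 min at room temperature, stopped with 3% phosphoric acid, spotted on P30 filtermat, washed, dried and counted by scintillation.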

Chain of RAF proto-oncogene serine/threonine-protein kinase (P04049 whole entry): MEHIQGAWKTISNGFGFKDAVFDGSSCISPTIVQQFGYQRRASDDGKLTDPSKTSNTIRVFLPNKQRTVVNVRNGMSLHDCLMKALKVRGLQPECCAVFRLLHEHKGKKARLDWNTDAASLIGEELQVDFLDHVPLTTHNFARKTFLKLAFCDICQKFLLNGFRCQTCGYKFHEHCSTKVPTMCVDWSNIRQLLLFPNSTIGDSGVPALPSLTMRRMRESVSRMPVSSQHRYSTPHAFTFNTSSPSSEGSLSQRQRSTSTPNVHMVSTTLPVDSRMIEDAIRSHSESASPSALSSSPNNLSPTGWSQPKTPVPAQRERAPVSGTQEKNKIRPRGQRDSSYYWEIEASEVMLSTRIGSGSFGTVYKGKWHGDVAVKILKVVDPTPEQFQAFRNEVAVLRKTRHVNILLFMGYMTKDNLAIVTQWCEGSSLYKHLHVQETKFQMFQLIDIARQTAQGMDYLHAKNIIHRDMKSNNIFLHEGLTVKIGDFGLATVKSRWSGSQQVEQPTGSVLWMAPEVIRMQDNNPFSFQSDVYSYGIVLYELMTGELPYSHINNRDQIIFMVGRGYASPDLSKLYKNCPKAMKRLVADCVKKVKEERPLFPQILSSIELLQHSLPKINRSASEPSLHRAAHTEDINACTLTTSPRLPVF

IC50 [nM]	Compound
190	CNC(=O)c1cc2ccc(CCNC(=O)Nc3cc(C)c(Cl)cc3OC)cc2cn1
360	CNC(=O)c1cc2ccc(CCNC(=O)Nc3cccc(C(F)(F)F)c3)cc2cn1
260	CNC(=O)c1cc2ccc(CCNC(=O)Nc3cccc(OC(F)(F)F)c3)cc2cn1
200	CNC(=O)c1cc2ccc(CCNC(=O)Nc3cccc(S(=O)(=O)C(F)(F)F)c3)cc2cn1
370	CNC(=O)c1cc2ccc(CCNC(=O)Nc3ccc(C(F)(F)F)cc3)cc2cn1
200	CNC(=O)c1cc2ccc(CCNC(=O)Nc3ccc(C)c(C(F)(F)F)c3)cc2cn1
160	CNC(=O)c1cc2ccc(CCNC(=O)Nc3ccc(Cl)c(C(F)(F)F)c3)cc2cn1
240	CNC(=O)c1cc2ccc(CCNC(=O)Nc3ccc(F)c(C(F)(F)F)c3)cc2cn1
250	CNC(=O)c1cc2ccc(CCNC(=O)Nc3cc(C(F)(F)F)ccc3F)cc2cn1
120	CNC(=O)c1cc2ccc(CCNC(=O)Nc3cc(C(F)(F)F)ccc3OC)cc2cn1
450	CNC(=O)c1cc2ccc(CCNC(=O)Nc3cc(C(F)(F)F)ccc3OCCN(C)C)cc2cn1
110	CNC(=O)c1cc2ccc(CCNC(=O)Nc3cc(Cl)c(C)cc3OC)cc2cn1
80	CNC(=O)c1cc2ccc(CCNC(=O)Nc3cc(C(F)(F)F)c(Cl)cc3OC)cc2cn1
340	CNC(=O)c1cc2ccc(CCNC(=O)Nc3cc(C(F)(F)F)c(Cl)cc3OCCN(C)C)cc2cn1
340	CNC(=O)c1nc2ccc(CCNC(=O)Nc3cc(C(F)(F)F)ccc3OC)cc2[nH]1
810	COC(=O)Nc1nc2ccc(CCNC(=O)Nc3cc(C(F)(F)F)ccc3OC)cc2[nH]1
170	COc1ccc(C(F)(F)F)cc1NC(=O)NCCc1ccc2nc(NC(C)=O)[nH]c2c1

IC50 [nM]	Compound
280	CNC(=O)c1nc2ccc(CCNC(=O)Nc3ccc(Cl)c(C(F)(F)F)c3)cc2[nH]1
660	COC(=O)Nc1nc2ccc(CCNC(=O)Nc3ccc(Cl)c(C(F)(F)F)c3)cc2[nH]1
140	CC(=O)Nc1nc2ccc(CCNC(=O)Nc3ccc(Cl)c(C(F)(F)F)c3)cc2[nH]1
480	CC(=O)Nc1nc2ccc(CCNC(=O)Nc3cccc(C(F)(F)F)c3)cc2[nH]1
480	CC(=O)Nc1nc2ccc(CCNC(=O)Nc3ccc(Cl)c(Cl)c3)cc2[nH]1
530	CC(=O)Nc1nc2ccc(CCNC(=O)Nc3ccc(C)c(Cl)c3)cc2[nH]1
190	COc1cc(C)c(Cl)cc1NC(=O)NCCc1ccc2nc(NC(C)=O)[nH]c2c1
320	COc1cc(Cl)c(C)cc1NC(=O)NCCc1ccc2nc(NC(C)=O)[nH]c2c1
580	CNCCOc1ccc(C)cc1NC(=O)NCCc1ccc2nc(NC(C)=O)[nH]c2c1
490	CNCCOc1cc(Cl)c(C)cc1NC(=O)NCCc1ccc2nc(NC(C)=O)[nH]c2c1
210	CNCCOc1ccc(C(F)(F)F)cc1NC(=O)NCCc1ccc2nc(NC(C)=O)[nH]c2c1
230	CNCCOc1cc(Cl)c(C(F)(F)F)cc1NC(=O)NCCc1ccc2nc(NC(C)=O)[nH]c2c1
550	CC(=O)Nc1nc2ccc(CCNC(=O)Nc3cc(C)c(Cl)cc3OCCN)cc2[nH]1
250	CC(=O)Nc1nc2ccc(CCNC(=O)Nc3cc(C(F)(F)F)ccc3OCCN)cc2[nH]1
180	CC(=O)Nc1nc2ccc(CCNC(=O)Nc3cc(C(F)(F)F)c(Cl)cc3OCCN)cc2[nH]1
230	CC(=O)Nc1nc2ccc(CCNC(=O)Nc3cc(C(F)(F)F)ccc3OCC3CCCN3)cc2[nH]1 (stereo not drawn)

From ChEMBL document CHEMBL1759847, “Design and synthesis of isoquinolines and benzimidazoles as RAF kinase inhibitors” (Bioorg Med Chem Lett, 2011)
